Reference: ChEMBL document CHEMBL1156333 (Bioorg Med Chem, 2010)
The source made the active and inactive calls. The rule behind the calls is not given here.

Key:
Punta Toro virus [1] = assay: Ratio of compound EC50 over ribavirin antiviral EC50 for Punta Toro virus; type: functional
Vaccinia virus [2] = assay: Ratio of compound EC50 over ribavirin EC50 for Vaccinia virus lederle; type: functional, Orthopoxvirus vaccinia
[3] = Cytotoxicity against human HeLa cells; type: cell-based
Method in brief: (§1)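 MDCK, HEL and HeLa cultures run alongside the cytopathicity assays received graded compound levels up to 100 μM. Toxicity was scored as the minimum cytotoxic concentration, the lowest level causing a microscopically detectable change in cell morphology.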

Felid alphaherpesvirus 1 = assay: Antiviral activity against Feline herpes virus assessed as inhibition of virus-induced cytopathicity by cell based assay; type: functional, organism-based
[4] = Cytotoxicity against human HEL cells; type: cell-based; method in brief: as §1
Feline coronavirus = assay: Antiviral activity against Feline coronavirus assessed as inhibition of virus-induced cytopathicity by cell based assay; type: functional, organism-based; settings: Alphacoronavirus 1
Human alphaherpesvirus 1 [5] = assay: Antiviral activity against thymidine kinase deficient ACV resistant Herpes simplex virus 1 KOS assessed as inhibition of virus-induced cytopathicity by cell based assay; type: functional, organism-based; settings: Human alphaherpesvirus 1, KOS
Coxsackievirus B4 = assay: Antiviral activity against Coxsackievirus B4 assessed as inhibition of virus-induced cytopathicity by cell based assay; type: functional, organism-based; settings: Enterovirus B
Influenza B virus [6] = assay: Antiviral activity against Influenza B virus infected in MDCK cells assessed as inhibition of virus-induced cytopathicity; type: functional, organism-based
[7] = Cytotoxicity against human HuH5.2 cells; type: cell-based, Huh-5-2
[8] = test system: Respiratory syncytial virus; assay: Antiviral activity against Respiratory syncytial virus Long infected in human HeLa cells assessed as inhibition of virus-induced cytopathicity; type: functional, organism-based
[9] = test system: Mammalian orthoreovirus 1; assay: Antiviral activity against Reovirus 1 assessed as inhibition of virus-induced cytopathicity by cell based assay; type: functional, organism-based
[10] = Cytotoxicity against MDCK cells; type: cell-based, Canis lupus familiaris; settings: dog; method in brief: as §1
Vaccinia virus [11] = assay: Antiviral activity against Vaccinia virus lederle infected in human HEL cells assessed as inhibition of virus-induced cytopathicity; type: functional, organism-based; settings: Orthopoxvirus vaccinia
Human alphaherpesvirus 1 [12] = assay: Antiviral activity against Herpes simplex virus 1 KOS assessed as inhibition of virus-induced cytopathicity by cell based assay; type: functional, organism-based; settings: Human alphaherpesvirus 1, KOS
Human respirovirus 3 = assay: Antiviral activity against Parainfluenza 3 virus assessed as inhibition of virus-induced cytopathicity by cell based assay; type: functional, organism-based
[13] = test system: Human immunodeficiency virus 1; assay: Antiviral activity against HIV1 3B infected in human CEM cells assessed as inhibition of syncytia formation after 4 days; type: functional, organism-based; settings: Human immunodeficiency virus 1, 3B, CCRF-CEM, 96 h
Method in brief: (§2)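 Human CEM cells (~3 × 10^5 cells/mL) were infected with ~100 CCID50/mL of HIV-1(IIIB) or HIV-2(ROD) and seeded with compound dilutions. After 4 days at 37 °C, syncytia formation was scored microscopically.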

Influenza A virus [14] = assay: Antiviral activity against Influenza A virus H3N2 infected in MDCK cells assessed as inhibition of virus-induced cytopathicity; type: functional, organism-based
[15] = test system: Human immunodeficiency virus 2; assay: Antiviral activity against HIV2 ROD infected in human CEM cells assessed as inhibition of syncytia formation after 4 days; type: functional, organism-based; settings: Human immunodeficiency virus 2, ISOLATE ROD, CCRF-CEM, 96 h; method in brief: as §2
Hepatitis C virus = assay: Antiviral activity against HCV infected in human HuH5.2 cells carrying subgenomic HCV replicon assessed as inhibition of replicon replication by luciferase reporter gene assay; type: functional, organism-based, Hepacivirus hominis; settings: Huh-5-2
Method in brief: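 Huh 5-2 cells are Huh 7 cells carrying the subgenomic replicon I389luc-ubi-neo/NS3-3′/5.1. They were maintained in DMEM with 10% heat-inactivated FCS, non-essential amino acids, penicillin/streptomycin and 250 μg/mL G418. Cells were seeded at 5 × 10^3 cells/well in medium without G418 and exposed to compound.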

Sindbis virus = assay: Antiviral activity against Sindbis virus assessed as inhibition of virus-induced cytopathicity by cell based assay; type: functional, organism-based
Cytomegalovirus = assay: Antiviral activity against Cytomegalovirus assessed as inhibition of virus-induced cytopathicity by cell based assay; type: functional, organism-based; settings: Human betaherpesvirus 5
Human alphaherpesvirus 2 = assay: Antiviral activity against Herpes simplex virus 2 assessed as inhibition of virus-induced cytopathicity by cell based assay; type: functional, organism-based
[16] = test system: Vesicular stomatitis virus; assay: Antiviral activity against Vesicular stomatitis virus infected in human HeLa cells assessed as inhibition of virus-induced cytopathicity; type: functional, organism-based
Vaccinia virus [17] = assay: Antiviral activity against Vaccinia virus lederle infected in human HEL cells assessed as inhibition of virus-induced cytopathicity at 100 uM; type: functional, organism-based; settings: Orthopoxvirus vaccinia
Punta Toro virus [18] = assay: Antiviral activity against Punta Toro virus infected in african green monkey Vero cells assessed as inhibition of virus-induced cytopathicity at 100 uM; type: functional, organism-based
Method in brief: (§3)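 Confluent monolayers (Vero for Punta Toro, HeLa for RSV strain Long) were infected with 100 CCID50 of virus. After 1–2 h adsorption, residual virus was removed and cells were incubated with the compound, 100 μM being the highest level tested. Cytopathicity was scored when untreated infected controls reached full cytopathic effect.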

[19] = test system: Respiratory syncytial virus; assay: Antiviral activity against Respiratory syncytial virus Long infected in human HeLa cells assessed as inhibition of virus-induced cytopathicity at 100 uM; type: functional, organism-based; method in brief: as §3
[20] = test system: Vesicular stomatitis virus; assay: Antiviral activity against Vesicular stomatitis virus infected in human HeLa cells assessed as inhibition of virus-induced cytopathicity at 100 uM; type: functional, organism-based
Influenza B virus [21] = assay: Antiviral activity against Influenza B virus infected in MDCK cells assessed as inhibition of virus-induced cytopathicity at 100 uM; type: functional, organism-based
Influenza A virus [22] = assay: Antiviral activity against Influenza A virus H3N2 infected in MDCK cells assessed as inhibition of virus-induced cytopathicity at 100 uM; type: functional, organism-based
Punta Toro virus [23] = assay: Antiviral activity against Punta Toro virus infected in african green monkey Vero cells assessed as inhibition of virus-induced cytopathicity; type: functional, organism-based

NC(=O)c1ncn([C@@H]2O[C@H](COP(=O)(NCC(=O)OCc3ccccc3)Oc3cccc4ccccc34)[C@@H](O)[C@H]2O)n1 (stereo not given in full)
Ratio (Punta Toro virus [1]): 3 | Ratio (Vaccinia virus [2]): 3 | MCC [3]: > 100 µM | EC50 (Felid alphaherpesvirus 1): > 100 µM | MCC [4]: > 100 µM | EC50 (Feline coronavirus): > 100 µM | EC50 (Human alphaherpesvirus 1 [5]): > 100 µM | EC50 (Coxsackievirus B4): > 100 µM | EC50 (Influenza B virus [6]): > 20 µM | MCC [7]: > 100 µM | EC50 [8]: 58 µM | EC50 [9]: > 100 µM | MCC [10]: > 100 µM | EC50 (Vaccinia virus [11]): 20 µM | EC50 (Human alphaherpesvirus 1 [12]): > 100 µM | EC50 (Human respirovirus 3): > 100 µM | EC50 [13]: > 100 µM | EC50 (Influenza A virus [14]): > 20 µM | EC50 [15]: > 100 µM | MCC (Hepatitis C virus): > 100 µM | EC50 (Sindbis virus): > 100 µM | EC50 (Cytomegalovirus): > 100 µM | EC50 (Human alphaherpesvirus 2): > 100 µM

NC(=O)c1ncn([C@@H]2O[C@H](COP(=O)(N[C@@H](Cc3ccccc3)C(=O)OCc3ccccc3)Oc3cccc4ccccc34)[C@@H](O)[C@H]2O)n1 (stereo not given in full)
EC50 [16]: > 20 µM | MCC [3]: > 100 µM | EC50 (Felid alphaherpesvirus 1): > 100 µM | inhibition (Vaccinia virus [17]): inactive | MCC [4]: > 100 µM | EC50 (Feline coronavirus): > 100 µM | inhibition (Punta Toro virus [18]): inactive | EC50 (Human alphaherpesvirus 1 [5]): > 100 µM | EC50 (Coxsackievirus B4): > 100 µM | EC50 (Influenza B virus [6]): > 100 µM | inhibition [19]: inactive | MCC [7]: > 100 µM | EC50 [8]: > 20 µM | EC50 [9]: > 100 µM | MCC [10]: > 100 µM | EC50 (Vaccinia virus [11]): 100 µM | EC50 (Human alphaherpesvirus 1 [12]): > 100 µM | EC50 (Human respirovirus 3): > 100 µM | inhibition [20]: inactive | EC50 [13]: > 100 µM | EC50 (Influenza A virus [14]): > 100 µM | EC50 [15]: > 100 µM | inhibition (Influenza B virus [21]): inactive | EC50 (Hepatitis C virus): > 70 µM | EC50 (Sindbis virus): > 100 µM | EC50 (Cytomegalovirus): > 100 µM | inhibition (Influenza A virus [22]): inactive | EC50 (Human alphaherpesvirus 2): > 100 µM

C[C@H](NP(=O)(OC[C@H]1O[C@@H](n2cnc(C(N)=O)n2)[C@H](O)[C@@H]1O)Oc1cccc2ccccc12)C(=O)OCc1ccccc1 (stereo not given in full)
EC50 [16]: 20 µM | MCC [3]: > 100 µM | EC50 (Felid alphaherpesvirus 1): > 100 µM | MCC [4]: > 100 µM | EC50 (Feline coronavirus): > 100 µM | EC50 (Human alphaherpesvirus 1 [5]): > 100 µM | EC50 (Coxsackievirus B4): > 100 µM | EC50 (Influenza B virus [6]): 14 µM | MCC [7]: > 100 µM | EC50 [8]: 45 µM | EC50 [9]: > 100 µM | MCC [10]: > 100 µM | EC50 (Vaccinia virus [11]): 100 µM | EC50 (Human alphaherpesvirus 1 [12]): > 100 µM | EC50 (Human respirovirus 3): > 100 µM | EC50 [13]: > 100 µM | EC50 (Influenza A virus [14]): 18 µM | EC50 [15]: > 100 µM | EC50 (Hepatitis C virus): 68 µM | EC50 (Sindbis virus): > 100 µM | EC50 (Cytomegalovirus): > 100 µM | EC50 (Human alphaherpesvirus 2): > 100 µM

NC(=O)c1ncn([C@@H]2O[C@H](CO)[C@@H](O)[C@H]2O)n1 [RIBAVIRIN]
MCC [3]: > 100 µM | MCC [4]: > 100 µM | MCC [7]: > 100 µM | EC50 [8]: 19 µM | MCC [10]: > 100 µM | EC50 (Hepatitis C virus): 87 µM | EC50 (Punta Toro virus [23]): 183 µM
